Experiment [1] is described as follows: Inhibition of PDE4D7 S129D mutant (unknown origin) preincubated for 5 to 10 mins followed by substrate addition and measured for 10 mins by coupled enzyme based fluorescence analysis. Also noted: species or system Homo sapiens. A digest of the protocol: (§1)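 Mutationally activated dimeric enzymes: PDE4D7-S129D (PDE4D*) and PDE4B1-S133D (PDE4B*). A real-time coupled enzyme assay measured inhibition instead of a fluorescein-labeled cAMP substrate, because the label prevents UCR2 closure. PDE4B* was used to assess subtype selectivity. The method otherwise followed earlier work.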

In experiment [2] the target is 3',5'-cyclic-AMP phosphodiesterase 4B (Homo sapiens, UniProt Q07343, S133D). Description: Inhibition of PDE4B1 S133D mutant (unknown origin) preincubated for 5 to 10 mins followed by substrate addition and measured for 10 mins by coupled enzyme based fluorescence analysis. A digest of the protocol:
as §1

Experiment [3] is described as follows: Selectivity index, ratio of IC50 for PDE4B1 S133D mutant (unknown origin) to IC50 for PDE4D7 S129D mutant (unknown origin). A digest of the protocol: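 B/D ratio is the IC50 against PDE4B1-S133D (PDE4B*) divided by the IC50 against PDE4D7-S129D (PDE4D*). Both IC50s come from the real-time coupled enzyme assay on the mutationally activated dimeric enzymes.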

Some results are limits rather than exact numbers.

3',5'-cyclic-AMP phosphodiesterase 4B, sequence (Q07343 whole entry S133D): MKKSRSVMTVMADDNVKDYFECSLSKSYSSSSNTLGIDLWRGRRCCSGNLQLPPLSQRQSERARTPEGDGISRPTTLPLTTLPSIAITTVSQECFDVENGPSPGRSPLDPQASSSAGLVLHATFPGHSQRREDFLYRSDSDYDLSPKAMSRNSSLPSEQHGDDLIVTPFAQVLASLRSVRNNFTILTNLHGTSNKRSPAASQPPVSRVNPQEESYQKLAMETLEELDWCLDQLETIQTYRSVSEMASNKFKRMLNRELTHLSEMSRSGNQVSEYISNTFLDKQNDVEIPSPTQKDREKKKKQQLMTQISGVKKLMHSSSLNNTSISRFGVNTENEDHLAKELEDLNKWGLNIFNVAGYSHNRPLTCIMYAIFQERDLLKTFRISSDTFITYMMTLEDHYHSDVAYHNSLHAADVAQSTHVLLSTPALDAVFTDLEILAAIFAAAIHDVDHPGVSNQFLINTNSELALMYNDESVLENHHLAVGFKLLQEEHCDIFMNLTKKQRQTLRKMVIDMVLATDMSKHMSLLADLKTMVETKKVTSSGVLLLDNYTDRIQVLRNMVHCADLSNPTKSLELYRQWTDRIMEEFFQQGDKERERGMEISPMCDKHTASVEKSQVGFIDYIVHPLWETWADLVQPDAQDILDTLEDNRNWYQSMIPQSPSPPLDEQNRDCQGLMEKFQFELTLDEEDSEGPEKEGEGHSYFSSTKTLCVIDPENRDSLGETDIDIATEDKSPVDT

As usually defined, the IC50 is the concentration needed to halve the response being measured. Higher therefore signals lower potency. Consider `COc1ccc(Cn2cnnn2)nc1-c1cccc(OC(F)F)c1`, for which the IC50 in experiment [1] is 0.016 µM; in experiment [2] it was 1.26 µM. Further, the Ratio IC50 in experiment [3] was 81.
Turning to `COc1ccc(Cc2cn[nH]c2)nc1-c1cccc(OC(F)(F)F)c1`, the IC50 turned out to be 0.046 µM in experiment [1] and 7.44 µM in experiment [2]. Moreover, in experiment [3], the Ratio IC50 came out at 162.
For `Fc1cccc(-c2nc(Cc3cn[nH]c3)ccc2OC(F)F)c1`, the IC50 in experiment [1] is 0.0076 µM; in experiment [2], 1.07 µM. For the same molecule, the Ratio IC50 in experiment [3] stood at 141.
For `COc1ccc(Cn2ccnc2)nc1-c1cccc(OC(F)F)c1`, in that order: 0.00106 µM, 0.593 µM and 559.
Consider `COc1ccc(Cn2cccn2)nc1-c1cccc(F)c1`, for which the IC50 is 5.53 µM in experiment [1] and over 10 µM in experiment [2].
Consider `COc1ccc(Cn2cnc(C(F)(F)F)n2)nc1-c1cccc(OC(F)F)c1`, for which the results for the IC50 in experiment [1] and in experiment [2] were 0.785 µM and over 10 µM, respectively.
Taken in the same sequence, the figures for `FC(F)Oc1cccc(-c2nc(Cn3ccnc3)ccc2OCc2ccccc2)c1` were 0.174 µM and over 10 µM.
`COc1ccc(Oc2cn[nH]c2)nc1-c1cccc(C(F)(F)F)c1`: the figures for the IC50 in experiment [1] and in experiment [2] were 3.54 µM and 3.24 µM, respectively. The Ratio IC50 in experiment [3] is 0.92.
As for `COc1ccc(Cc2cn[nH]c2)nc1-c1cccc(Cl)c1`, the values for the IC50 in experiment [1] and in experiment [2] were 0.006 µM and 0.923 µM, respectively. Besides, in experiment [3], the Ratio IC50 is 154.
For `COc1cccc(-c2nc(Cc3ccc(CCCO)cc3)ccc2OC(F)F)c1`, the results for the half-inhibitory concentration (IC50) in experiment [1] and in experiment [2] were 0.024 µM and over 10 µM, respectively.
With `COc1cccc(-c2nc(Cc3cnn(C)c3)ccc2OC(F)F)c1`, the IC50 in experiment [1] was 0.0035 µM; in experiment [2], 0.853 µM. In addition, in experiment [3], the Ratio IC50 stood at 244.
Consider `COc1cccc(-c2nc(Cc3cncnc3)ccc2OC(F)F)c1`, for which the IC50 in experiment [1] worked out at 0.0102 µM; in experiment [2] it was 1.19 µM. Further, the Ratio IC50 in experiment [3] was found to be 116.
For the molecule `Fc1ccc(Cc2cn[nH]c2)nc1-c1cccc(Cl)c1`, the IC50 in experiment [1] was 0.744 µM; in experiment [2], over 10 µM.
Turning to `COc1cccc(-c2nc(Cn3ccnc3)ccc2OC(F)F)c1`, the IC50 in experiment [1] came to 0.0021 µM; in experiment [2] it was 0.513 µM. Also, in experiment [3], the Ratio IC50 was determined as 242.
Taken in the same sequence, the figures for `COc1cccc(-c2nc(Cn3cnnn3)ccc2OC(F)F)c1` were 0.023 µM, 0.646 µM and 28.
Taken in the same sequence, the figures for `COc1cccc(-c2nc(Cc3cccnc3)ccc2OC(F)F)c1` were 0.0123 µM, 0.764 µM and 62.
For `FC(F)Oc1ccc(Cc2ccncc2)nc1-c1cccc(OCc2ccccc2)c1`, in that order: 0.171 µM, 0.143 µM and 0.84.
Turning to `FC(F)Oc1ccc(Cc2cn[nH]c2)nc1-c1cccc(OCc2ccccc2)c1`, the values for the concentration for half-maximal inhibition (IC50) in experiment [1] and in experiment [2] were 0.446 µM and 0.274 µM, respectively. The Ratio IC50 in experiment [3] turned out to be 0.61.
In the case of `COc1ccc(Oc2cn[nH]c2)nc1-c1cccc(OC(F)F)c1`, the IC50 in experiment [1] is 1.55 µM; in experiment [2], over 10 µM.
For `COc1cccc(-c2nc(Cc3ccncc3)ccc2OC(F)F)c1`, the values for the half-inhibitory concentration (IC50) in experiment [1] and in experiment [2] were 0.0039 µM and 0.621 µM, respectively. For the same molecule, the Ratio IC50 in experiment [3] worked out at 159.
`COc1ccc(Cn2cncn2)nc1-c1cccc(OC(F)F)c1`: the half-inhibitory concentration (IC50) in experiment [1] is 0.015 µM; in experiment [2], over 10 µM.
For `COc1ccc(Nc2cn[nH]c2)nc1-c1cccc(F)c1`, the results for the IC50 in experiment [1] and in experiment [2] were 0.529 µM and 2.53 µM, respectively. Moreover, the Ratio IC50 in experiment [3] was determined as 5.
For `COc1cccc(-c2nc(CNc3cn[nH]c3)ccc2OC(F)F)c1`, in that order: 0.53 µM, 2.27 µM and 4.
For `COc1cccc(-c2nc(Cc3cn[nH]c3)ccc2OC(F)F)c1`, in that order: 0.0027 µM, 0.521 µM and 193.
`COc1cccc(-c2nc(Oc3cn[nH]c3)ccc2OC(F)F)c1`: the IC50 is 0.281 µM in experiment [1] and over 10 µM in experiment [2].
Regarding `FC(F)Oc1cccc(-c2nc(Cc3cn[nH]c3)ccc2OCc2ccccc2)c1`, the 50% inhibitory concentration (IC50) in experiment [1] was 0.164 µM; in experiment [2], over 10 µM.
For the molecule `COc1ccc(Cc2cn[nH]c2)nc1-c1cccc(OC(F)F)c1`, the IC50 in experiment [1] came to 0.0014 µM; in experiment [2], 1.07 µM. Also, the Ratio IC50 in experiment [3] stood at 793.
Consider `COc1cccc(-c2nc(Cc3cn[nH]c3)ccc2OC)c1`, for which, in experiment [1], the IC50 came out at 0.013 µM and the logIC50 is 1.11 log(nM). In addition, the concentration for half-maximal inhibition (IC50) in experiment [2] stood at 2.13 µM. Moreover, in experiment [3], the Ratio IC50 is 165.
Regarding `COc1cccc(-c2nc(C(=O)c3cn[nH]c3)ccc2OC(F)F)c1`, the values for the half-inhibitory concentration (IC50) in experiment [1] and in experiment [2] were 0.873 µM and 1.93 µM, respectively. Also, in experiment [3], the Ratio IC50 worked out at 2.
Consider `COc1cccc(-c2nc(Nc3cn[nH]c3)ccc2OC(F)F)c1`, for which the IC50 in experiment [1] was 0.658 µM; in experiment [2], over 10 µM.
For `COc1ccc(Nc2cn[nH]c2)nc1-c1cccc(OC(F)F)c1`, the IC50 in experiment [1] was found to be 0.188 µM; in experiment [2] it was 2.5 µM. For the same molecule, in experiment [3], the Ratio IC50 amounted to 13.
For `COc1ccc(Cc2cn[nH]c2)nc1-c1ccc2nonc2c1`, in that order: 0.013 µM, 0.73 µM and 57.
As for `COc1ccc(Nc2cn[nH]c2)nc1-c1cccc(Cl)c1`, the IC50 worked out at 0.468 µM in experiment [1] and 3.16 µM in experiment [2]. Also, the Ratio IC50 in experiment [3] came to 7.
Turning to `O=[N+]([O-])c1cccc(-c2nc(Cc3cn[nH]c3)ccc2OC(F)F)c1`, the concentration for half-maximal inhibition (IC50) in experiment [1] was 0.00036 µM; in experiment [2], 0.091 µM. In addition, the Ratio IC50 in experiment [3] worked out at 254.
For `COc1ccc(Cc2cn[nH]c2)nc1-c1cccc(C(F)(F)F)c1`, in that order: 0.186 µM, 7.85 µM and 42.
For `COc1ccc(Cn2ncnn2)nc1-c1cccc(OC(F)F)c1`, the IC50 is 0.021 µM in experiment [1] and over 10 µM in experiment [2].
Taken in the same sequence, the figures for `COc1cccc(-c2nc(Cn3ncnn3)ccc2OC(F)F)c1` were 0.017 µM and over 10 µM.
For `Fc1cccc(-c2nc(Oc3cn[nH]c3)ccc2OC(F)F)c1`, the figures for the IC50 in experiment [1] and in experiment [2] were 0.07 µM and 3.11 µM, respectively. The Ratio IC50 in experiment [3] came to 45.
Regarding `COc1ccc(Cc2ccc(CCCO)cc2)nc1-c1cccc(OC(F)F)c1`, the figures for the IC50 in experiment [1] and in experiment [2] were 0.016 µM and over 10 µM, respectively.
For `COc1cccc(-c2nc(Cn3cncn3)ccc2OC(F)F)c1`, in that order: 0.042 µM and over 10 µM.
Consider `FC(F)Oc1cccc(-c2nc(Cc3ccncc3)ccc2OCc2ccccc2)c1`, for which the results for the IC50 in experiment [1] and in experiment [2] were 0.61 µM and over 7.76 µM, respectively.
Taken in the same sequence, the figures for `COc1ccc(Nc2cn[nH]c2)nc1-c1cccc(C(F)(F)F)c1` were 4.31 µM and over 10 µM.
For `COc1ccc(Cn2cccn2)nc1-c1cccc(C(F)(F)F)c1`, in that order: over 10 µM and over 10 µM.
For `COc1cccc(-c2nc(COc3cn[nH]c3)ccc2OC(F)F)c1`, the results for the IC50 in experiment [1] and in experiment [2] were 0.372 µM and over 10 µM, respectively.
Taken in the same sequence, the figures for `COc1ccc(Cc2ccc(CCO)cc2)nc1-c1cccc(OC(F)F)c1` were 0.004 µM and over 10 µM.
Take `COc1cccc(-c2nc(Cn3cnc(C(F)(F)F)n3)ccc2OC(F)F)c1`: the half-maximal inhibitory concentration (IC50) in experiment [1] was 0.743 µM; in experiment [2], over 10 µM.

The record behind these values is ChEMBL document CHEMBL5316305, “An Empirical Quantitative Structure-Activity Relationship Equation Assists the Discovery of High-Affinity Phosphodiesterase 4D Inhibitors as Leads to PET Radioligands” (J Med Chem, 2023).
